A selection: hits, their analogues and other compounds. The true share with any hit is near 0.72%.
hIAP inh = human IAP inhibitors, primary screen, biochemical, luminescence, uHTS. hit rate 0.12% among 330,000. AID 2544, 2010. inhibition, % at 10 µM. purified IAP, CDP-Star luminescence, 30 min;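 active = inhibition reaching a set limit with compound at 10 µM in the primary screen, cut at about 35% in these data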;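 also: plate controls were DMSO wells with enzyme for no effect and no-enzyme buffer wells for full effect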
Target sequence (P09923 whole entry, looked up): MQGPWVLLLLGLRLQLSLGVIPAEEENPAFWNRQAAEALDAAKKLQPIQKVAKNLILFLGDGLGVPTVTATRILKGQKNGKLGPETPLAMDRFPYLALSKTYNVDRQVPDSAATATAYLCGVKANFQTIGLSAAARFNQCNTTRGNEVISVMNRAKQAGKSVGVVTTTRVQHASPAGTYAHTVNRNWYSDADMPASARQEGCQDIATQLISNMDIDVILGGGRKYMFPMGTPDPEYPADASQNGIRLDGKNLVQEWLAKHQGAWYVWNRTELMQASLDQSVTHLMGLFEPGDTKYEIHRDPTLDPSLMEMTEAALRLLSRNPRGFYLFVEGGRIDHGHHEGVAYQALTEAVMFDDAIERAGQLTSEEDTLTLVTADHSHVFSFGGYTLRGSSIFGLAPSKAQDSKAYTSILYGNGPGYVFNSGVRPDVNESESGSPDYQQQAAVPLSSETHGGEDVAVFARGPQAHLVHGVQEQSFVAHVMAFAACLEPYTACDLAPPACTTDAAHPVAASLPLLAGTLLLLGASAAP
bIAP inh = bovine intestinal alkaline phosphatase inhibitors, primary screen, selectivity assay for TNAP inhibitor project, biochemical, bovine IAP, CDP-star luminescence | alkaline phosphatase, intestinal [Bos taurus] | purified bovine IAP, 30 min | inhibition, % at 20 µM | 190,000 tested, under 10 active | AID 1019, 2008;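 active = over 50% inhibition of intestinal alkaline phosphatase at 20 µM in the single-dose screen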
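Incubation: 30 min reaction at room temperature / Material: purified bovine intestinal alkaline phosphatase (IAP) enzyme / Input: enzyme at 1/65,000,000 dilution / Dosing: 20 µM single dose / Signal: CDP-star luminescence signal / Reagent: CDP-star chemiluminescent phosphatase substrate, 30 µM final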
hIAP activ = human IAP activators, primary screen, biochemical, luminescence, uHTS; purified human IAP, CDP-Star luminescence, 30 min; hits give high values; 1 = vehicle-only enzyme, 0 = enzyme-free background; Intestinal-type alkaline phosphatase (Homo sapiens), P09923; activation factor at 10 µM; hit rate 0.16% among 330,000;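 active = activation factor of the enzyme at least 2-fold when tested at 20 µM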
mIAP inh = inhibitors of mouse IAP, primary screen, biochemical, luminescence, uHTS; hit rate 0.2% among 330,000; purified mouse IAP, CDP-Star luminescence, 30 min; intestinal alkaline phosphatase [Mus musculus]; inhibition, % at 10 µM;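 active = inhibition of at least 40% at 10 µM in the primary screen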;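 also: plate controls were DMSO with enzyme for no effect and no enzyme wells for full effect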
bIAP act = bovine intestinal alkaline phosphatase activators, primary screen, biochemical, bovine IAP, CDP-star luminescence; alkaline phosphatase, intestinal [Bos taurus]; AID 1016, 2008; activation factor at 20 µM; hit rate 0.17% among 200,000; purified bovine IAP, 30 min; hits give high values; fold of DMSO-control signal, blank-subtracted;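 active = activation factor of 2 or more at 20 µM, a signal rise over negative controls twice the positive control's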
mIAP act = activators of mouse IAP, primary screen, biochemical, luminescence, uHTS. hit rate 0.24% among 330,000. intestinal alkaline phosphatase [Mus musculus]. muIAP, CDP-Star luminescence, 30 min; hits give high values; 1 = vehicle-only enzyme signal, 0 = enzyme-free wells. AID 2805, 2010. activation factor at 10 µM;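 active = activation factor of at least 2 at 20 µM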
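Assay system: mouse IAP enzyme / Compound: DMSO-dissolved test compounds / Timing: 30 min, room temperature / Measured by: luminescence from enzymatic CDP-Star hydrolysis / Control set: DMSO-only wells, enzyme-free buffer wells as negative control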
* marks the source's active call; other numbers are inactive results; i = inactive; nt = not tested or not shown.

SMILES	hIAP inh	bIAP inh	hIAP activ	mIAP inh	bIAP act	mIAP act
O=S(=O)(c1ccc2c(c1)OCCO2)N1CCC(n2nnc3cc(F)ccc32)CC1	9	-113	0.91	-5	2.1*	1.1
COc1ccc(CNC(=O)C(C)n2ccc3cc(S(=O)(=O)N4CCCCCC4)ccc32)cc1 (stereo unspecified)	-38	nt	1.4	-107	nt	2.1*
CCOC(=O)c1ccc(NC(=O)NCc2ccc(OC)cc2)cc1	2	-6	0.98	-119	1.1	2.2*
COc1ccc(OC)c(NC(=S)NCCC(c2ccccc2)c2ccccc2)c1	5	nt	0.95	-159	nt	2.6*
CCC(C)/C(C)=N/NC(=O)CNS(=O)(=O)c1ccc([N+](=O)[O-])cc1 (stereo unspecified)	-14	-1	1.1	17	1	0.83
C[C@H]1CN([C@@H](C)CO)C(=O)c2cc(NC(=O)NC3CCCCC3)ccc2O[C@H]1CN(C)C(=O)Nc1ccc(C(F)(F)F)cc1	2	nt	0.98	-102	nt	2*
Cc1cc(C(=O)N[C@H](c2ccccc2)[C@@]2(C)C[C@@H]2[C@@H](C)C(=O)Nc2ccc3ccccc3c2)n(C)n1	-15	7	1.2	-110	0.9	2.1*
O=C(COC(=O)C1CCN(c2ccc(C(F)(F)F)cn2)CC1)NCc1ccc(F)cc1	4	nt	0.96	-1	nt	1
CCO[C@@H]1OC(C(=O)N2CCN(Cc3ccc4c(c3)OCO4)CC2)=C[C@H](c2csc3ccccc23)[C@H]1CCCO	14	-19	0.85	-3	1.2	1
CCc1ccccc1NC(=S)NC1CC2CCCC(C1)N2Cc1cccs1 (stereo unspecified)	7	-43	0.93	-140	1.4	2.4*
Cc1ccc(NC(=S)NCc2ccc3[nH]c4c(c3c2)CCCC4)cc1	11	6	0.89	-141	0.9	2.4*
C=CCn1cnnc1SCC(=O)Nc1cccnc1Cl	-23	nt	1.2	-5	nt	1.1
CCO[C@@H]1OC(C(=O)N2CCN(Cc3ccc4c(c3)OCO4)CC2)=C[C@H](c2cn(C(C)=O)c3ccccc23)[C@H]1CCCO	-10	-2	1.1	43*	1	0.57
C[C@H](CO)N1C[C@H](C)[C@@H](CN(C)S(C)(=O)=O)Oc2ccc(NC(=O)Nc3ccc4c(c3)OCO4)cc2C1=O	4	nt	0.96	-30	nt	1.3
CC1=CC=CC2=NC(=O)CC(C)(C(=O)N(CC(=O)NC3CCCC3)c3ccc(F)cc3)N12 (stereo unspecified)	6	nt	0.94	3	nt	0.97
O=C(NC1CC2CCC(C1)N2C(=O)NC1CCCCC1)NC12CC3CC(CC(C3)C1)C2 (stereo unspecified)	-1	-87	1	-7	1.9	1.1
CSc1ccc(CCNC(=O)c2cc(-c3ccccc3)c(N3CCOCC3)s2)cc1	-52	nt	1.5	-137	nt	2.4*
CC(O)CNc1nc2ccccc2n1-c1ncnc2sc3c(c12)CCC3 (stereo unspecified)	-8	-105	1.1	-44	2.1*	1.4
Cc1ccc(C(=O)NC(NC(=O)c2ccc(C)cc2)C(Cl)Cl)cc1	-16	29	1.2	-238	0.7	3.4*
CCOC(=O)C1=C(C)N=c2s/c(=C\c3ccc(O)c([N+](=O)[O-])c3)c(=O)n2C1c1ccccc1OC (stereo unspecified)	24	nt	0.76	27	nt	0.73
Cc1ccc(NC(=O)N/C=C/c2ccccc2)cc1	5	16	0.95	-123	0.8	2.2*
CS(=O)(=O)c1ccc(NC(=O)c2ccc3c(c2)S(=O)(=O)N=C2CCCCCN23)cc1	3	nt	0.97	6	nt	0.94
C=CCC1(N(C(C)=O)c2ccccc2)CCCCC1	1	-16	0.99	2	1.2	0.97
COc1ccc(C2Nc3ccccc3C(=O)N2O)cc1OC (stereo unspecified)	0	-3	1	4	1	0.96
COc1cccc(NC(=O)Nc2cc(NC(=O)Nc3cccc(OC)c3)c(C)nc2C)c1	-19	9	1.2	-103	0.9	2*
SMILES	hIAP inh	bIAP inh	hIAP activ	mIAP inh	bIAP act	mIAP act
CC(C1CC2CCC1C2)N1CC(O)=C(c2nc3ccccc3[nH]2)C1=N (stereo unspecified)	-84	nt	1.8	-4	nt	1
COc1cc(/C=C2\COC/C(=C\c3ccc(O)c(OC)c3)C2=O)ccc1O	11	nt	0.89	42*	nt	0.58
COc1ccc(NC(=O)Nc2ccc3c(c2)C(=O)N([C@H](C)CO)C[C@H](C)[C@@H](CN(C)C(=O)Nc2ccc(OC)cc2)O3)cc1	2	nt	0.98	-134	nt	2.3*
Cc1ccccc1C(=O)NC(CC(C)C)C(=O)OCC(=O)c1c(N)n(C)c(=O)n(C)c1=O (stereo unspecified)	-7	-105	1.1	-4	2.1*	1
COc1ccccc1CNC(=O)CN(CCc1ccccc1)S(C)(=O)=O	0	-4	1	-6	1	1.1
Cc1ccc(NC(=S)NC(C)CCc2ccccc2)cc1C (stereo unspecified)	2	5	0.98	-151	1	2.5*
O=C(Nc1ccccc1-c1ccccc1)NC1CC2CCCC(C1)N2CCc1ccccc1 (stereo unspecified)	10	-8	0.9	-131	1.1	2.3*
S=c1[nH]nc(-c2ccco2)n1-c1ccccc1Cl	8	3	0.92	-16	1	1.2
C#CCOCCOCCOCCNc1nc(N2CCN(C(=O)C(Cc3cc4ccccc4[nH]3)n3cc(C(N)C(C)CC)nn3)CC2)nc(N2CCN(C(=O)C(Cc3cc4ccccc4[nH]3)n3cc(C(N)C(C)CC)nn3)CC2)n1 (stereo unspecified)	9	-292	0.91	-78	3.9*	1.8
Oc1ccc(Br)cc1/C=N/NC(=S)NCCc1ccccc1	-6	nt	1.1	7	nt	0.93
Cc1ccccc1-c1cc(C(=O)O)nn1CC1CC(c2cccc([N+](=O)[O-])c2)=NO1 (stereo unspecified)	9	nt	0.91	1	nt	0.99
CC(C)(C)n1nc2c(c1NC(=O)c1ccc(Br)o1)CS(=O)C2 (stereo unspecified)	-2	-158	1	2	2.6*	0.98
Cn1c(=O)[nH]c(=O)c2c1nc(N1CCCCCC1)n2CCCSc1nc2ccccc2o1	-1	i	1	-9	6.8*	1.1
c1ccc2c3c([nH]c2c1)C(C1CCCCC1)N(Cc1ncc[nH]1)CC3 (stereo unspecified)	-10	-109	1.1	-24	2.1*	1.2
CCN1/C(=C\c2ccc3cc(C)ccc3[n+]2CC)Sc2cc(C)c(C)cc21	nt	37	nt	nt	0.6	nt
Cc1ccc(Nc2nc(/N=C/NO)n[nH]2)cc1C	-149	-18	2.5*	3	1.2	0.97
COc1ccc(Cl)cc1NC(=O)C(C)N1CCN(C/C=C/c2ccccc2)CC1 (stereo unspecified)	18	-234	0.82	-12	3.3*	1.1
N#Cc1ccc(NC(=O)Nc2ccc(Oc3ccc(NC(=O)Nc4ccc(C#N)cc4)cc3)cc2)cc1	-12	nt	1.1	-144	nt	2.4*

Compound activity as filed in PubChem BioAssay.
